High-throughput results (PubChem BioAssay)
M1 ag: human M1 muscarinic receptor agonism | P11229 | CHO-K1 hM1, Fluo-8 calcium fluorescence, agonist mode; 0% DMSO, 100% acetylcholine EC100 | activation, % at 3 µM | actives 0.33% (n = 360,000) | AID 588814;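 active = activation above the run's mean compound activation plus 3 SD, cut at about 16% in these data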;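 note: peak over basal fluorescence ratio within a 140 s kinetic read after compound addition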
TAAR1 agonist: human TAAR1 agonism | CHO RD-HGA16 TAAR1, Fluo-8 calcium fluorescence; vehicle wells 0%, saturating PEA agonist 100% | activation, % at 3 µM | actives 0.99% (n = 360,000) | AID 624467;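 active = activation above the mean activation of all test compounds in the run plus 3 SD, cut at about 38% in these data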
Target sequence (Q96RJ0 whole entry, looked up): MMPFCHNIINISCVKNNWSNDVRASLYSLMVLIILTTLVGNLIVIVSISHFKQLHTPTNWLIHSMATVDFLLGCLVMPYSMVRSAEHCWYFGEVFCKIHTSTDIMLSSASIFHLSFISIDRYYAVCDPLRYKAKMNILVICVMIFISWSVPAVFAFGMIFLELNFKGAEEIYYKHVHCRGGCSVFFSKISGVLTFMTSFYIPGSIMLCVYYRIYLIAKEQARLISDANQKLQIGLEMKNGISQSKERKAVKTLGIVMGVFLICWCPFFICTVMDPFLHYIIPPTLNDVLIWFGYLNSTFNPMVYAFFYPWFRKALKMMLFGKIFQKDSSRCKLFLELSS
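System: CHO-derived RD-HGA16 cells with stable Gα16 and human TAAR1. Times: 17-24 h plating, Fluo-8 75 min 37 °C, 30 min RT. Measured by: calcium-sensitive Fluo-8 signal, excitation 470-495, emission 515-575 nm. Read-out basis: % activation relative to PEA EC100 response. Control set: DMSO and PEA EC100. Repeats: no replicates (n 1).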
CHRM1 PAM: positive allosteric modulators of human M1 muscarinic receptor; P11229; CHO-K1 hM1, Fluo-8 calcium fluorescence, ACh EC20; 0% = ACh EC20, 100% = maximal ACh; activation, % at 3 µM; actives 0.088% (n = 360,000); in the data active = activation above about 19%, passing the limit was not always enough
CHRM1 antagonist: blocks human M1 muscarinic receptor | P11229 | CHO-K1 hM1, Fluo-8 calcium fluorescence, ACh EC80 antagonist | inhibition, % at 3 µM | actives 1.3% (n = 360,000) | AID 588852;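 active = percent inhibition above its own plate's cutoff, namely the mean of that plate's compound wells plus 3 SD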;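 note: peak over basal fluorescence ratio during 140 s after agonist addition; 0% = ACh EC80 plus DMSO and 100% = DMSO alone without agonist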
TAAR1 antag: human TAAR1 antagonism | Q96RJ0 | inhibition, % at 3 µM | AID 624466 | CHO RD-HGA16 TAAR1, Fluo-8 calcium fluorescence, antagonist | actives 1.5% (n = 360,000);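 active = inhibition above a per-plate cutoff, the mean inhibition of test compounds on that plate plus 3 SD, cut at about 49% in these data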;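 note: 0% = DMSO plus EC80 beta-PEA response and 100% = DMSO alone without agonist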
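Assay system: RD-HGA16 CHO cells with stable hTAAR1 and Gα16 / Reagent: EC80 β-phenethylamine stimulus / Doses: 3 µM, single point / Timing: dye loading 75 min at 37 °C, then 30 min room temperature / Measured by: Fluo-8 intracellular calcium dye fluorescence, real-time kinetic reads / Controls: vehicle wells and EC80 agonist wells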
TAAR1 ag confirm: human TAAR1 agonism, confirmed | shares compounds with TAAR1 agonist | CHO RD-HGA16 TAAR1, Fluo-8 calcium fluorescence; scaled: DMSO 0%, maximal phenethylamine 100% | activation, % at 3 µM | actives 82% (n = 2,400);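 active = activation above a cutoff set at the run's mean compound activation plus 3 SD, cut at about 39% in these data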
Ga16 ag counter: counter-screen for TAAR1 agonists: nonselective agonists in parental cells; shares compounds with TAAR1 agonist; CHO-Ga16 parental, Fluo-8 calcium fluorescence; normalized to maximal ATP response, DMSO zero; activation, % at 3 µM; actives 50% (n = 2,400); AID 651787;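 active = activation above the run cutoff, the mean activation over all tested wells plus 3 SD, cut at about 12% in these data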;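 note: 0% = DMSO wells and 100% = maximal ATP response on the peak over basal ratio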
TAAR1 desensitize: TAAR1 response desensitization, agonist counter-screen | inhibition, % at 3 µM | shares compounds with TAAR1 agonist | actives 46% (n = 2,400) | CHO RD-HGA16 hTAAR1, Fluo-8 calcium, beta-PEA response inhibition;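 active = inhibition above the run cutoff, the mean inhibition of all test compounds plus 3 SD, cut at about 49% in these data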;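 note: beta-PEA stimulus applied at its EC80; loss of beta-PEA calcium signal after compound pretreatment read as receptor desensitization; 0% = DMSO with beta-PEA at EC80 and 100% = DMSO alone without agonist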
Ga16 nonsel ant: nonselective Ga16 antagonist in TAAR1 agonist counter-screen | actives 39% (n = 2,400) | CHO-Ga16 ATP-induced calcium, Fluo-8 fluorescence | shares compounds with TAAR1 agonist | inhibition, % at 3 µM;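 active = inhibition above the plate's mean compound inhibition plus 3 SD, computed per plate, cut at about 22% in these data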;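 note: 0% = EC80 ATP with DMSO and 100% = DMSO wells without ATP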
Starred values were filed as active, the others as inactive; / = no result shown. Only some compounds are listed: those with a hit (about 3.4% of all), similar ones and a draw of the others.

SMILES | M1 ag | TAAR1 agonist | CHRM1 PAM | CHRM1 antagonist | TAAR1 antag | TAAR1 ag confirm | Ga16 ag counter | TAAR1 desensitize | Ga16 nonsel ant
CC(=O)Nc1cc(-c2ccccc2N(C)C)cn2c(-c3ccc(S(C)(=O)=O)cc3)cnc12 | -5 | 6 | -3 | 11 | 6 | / | / | / | /
COCCNC(=O)C1C(=O)Nc2ccccc2C(=O)N1Cc1ccccc1 (stereo unspecified) | / | 0 | / | / | 2 | / | / | / | /
COc1ccc(C(=O)Nc2cccc(-c3nnc(-c4ccco4)o3)c2)cc1 | 2 | 18 | -3 | 7 | 39 | / | / | / | /
O=C(Nc1ccc2oc(-c3ccncc3)nc2c1)c1ccccc1F | -3 | 50* | 1 | -1 | 13 | 5 | 20* | -1 | 14
C=CC[C@@H](Cc1ccc(F)cc1)C(=O)OC[C@H]1CCCN1C(=O)[C@@H](CC=C)CC(=O)N[C@@H](CO)Cc1ccccc1 | -1 | 10 | 5 | -7 | 16 | / | / | / | /
COc1ccc(/C=C2/SC(=O)N(CCNC(=O)C3COc4ccccc4O3)C2=O)cc1 (stereo unspecified) | -6 | 14 | 6 | -5 | 16 | / | / | / | /
Cc1nc(N)c2c(Cc3cccc4ccccc34)nn(C(C)(C)C)c2n1 | -1 | 47* | 5 | -8 | -22 | 41* | 7 | -13 | -14
COc1ccc(NC(=O)Cn2c(=O)cnc3ccccc32)cc1S(=O)(=O)N1CCCCC1 | -5 | 0 | 8 | -8 | 10 | / | / | / | /
O=C(NNC(=S)NC(=O)c1sc2ccccc2c1Cl)c1ccc(Cl)cc1 | -3 | 91* | -6 | 9 | 50* | 163* | 141* | 106* | 103*
Cc1cccc(C)c1NC(=O)C1(C)CN(S(C)(=O)=O)CC(=O)N1C1CC1 (stereo unspecified) | / | 2 | / | / | -8 | / | / | / | /
Nc1nonc1-n1nnc(C(=O)N/N=C/c2cccs2)c1-c1ccc2c(c1)OCO2 | 43* | 141* | 9 | -7 | 66* | 122* | 81* | 65* | 28*
COC(=O)c1sc(NC(=S)NC(=O)c2ccccc2Cl)nc1C | -6 | 50* | -1 | 5 | -15 | 29 | 23* | 11 | 12
O=c1oc2cc(O)ccc2cc1-c1nc2c(s1)CCc1ccccc1-2 | 12 | 59* | -8 | 16 | 47 | 176* | 164* | 84* | 84*
CC(Nc1nc(-c2ccncc2)nc2ccccc12)c1ccccc1 (stereo unspecified) | -7 | 8 | -8 | 17 | 0 | / | / | / | /
CN(CCc1ccccc1)c1cc2c(c3c1ccn3C)C1CCC2C1 (stereo unspecified) | -5 | 82* | 0 | -2 | 39 | 52* | 1 | -6 | 4
O=C(Nc1ccc(F)cc1)Nc1ccc(Oc2ncnc3cc(Cl)ccc23)nc1 | -2 | 56* | 6 | -9 | 29 | 75* | 1 | 81* | 6
Fc1ccc(C2=CC(c3ccc(Br)o3)n3ncnc3N2)cc1 (stereo unspecified) | 4 | / | -1 | 2 | / | / | / | / | /
Cc1cc([N+](=O)[O-])nn1CC(=O)N1CCc2ccccc2C1 | -5 | 61* | 0 | -22 | -2 | 45* | 8 | 12 | 5
CCOc1ccc(NC(=O)Cn2nnc(-c3ccccc3F)n2)cc1 | -5 | 75* | -3 | 2 | 32 | 29 | 4 | 11 | 12
CCOc1ccc(OCCOCCN2CCc3ccccc3C2)cc1 | -7 | 33 | -14 | 3 | -13 | / | / | / | /
COc1cc(OC)c2c(=O)c3c(C(=O)O)c(O)ccc3oc2c1 | / | 0 | / | / | -16 | / | / | / | /
COC(=O)[C@@]12C[C@@H](CC(=O)N3CCN(C(=O)C4CC4)CC3)C(=O)N(Cc3ccc4c(c3)OCO4)C1=CCC(C)(C)C2 | / | 6 | / | / | -33 | / | / | / | /
O=S(=O)(CCNCCc1ccccc1)NC1CCCCC1 | -5 | 42* | 1 | -9 | 13 | 60* | 1 | 17 | -2
